Test results reported in the EternaBench riboswitch data.

System: MS2 coat protein
Assay: apparent Kd, MS2 coat protein; higher = weaker binding; RNA-MaP array; FMN 200 µM where present
Procedure, shortened: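 The titrant was SNAP-549-labelled MS2 coat protein, run from 0.7 or 1.5 nM in doubling steps to 3 µM. It was applied to designs transcribed by stalled E. coli RNA polymerase on Illumina sequencing-chip clusters, without ligand first and then with constant ligand, in 100 mM Tris-HCl pH 7.5, 80 mM KCl, 4 mM MgCl2, BSA, DTT, yeast tRNA and Tween-20. The apparent Kd is the median of filtered per-cluster binding-curve fits, with green signal normalised to red-channel RNA signal and control-cluster median Fmax.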

[1] = designed as: OFF switch for flavin mononucleotide, no ligand
[2] = ligand present: flavin mononucleotide, designed as: OFF switch for flavin mononucleotide
[3] = designed as: ON switch for flavin mononucleotide, no ligand
[4] = ligand present: flavin mononucleotide, designed as: ON switch for flavin mononucleotide

Sequence	apparent Kd [1] [nM]	apparent Kd [2] [nM]	apparent Kd [3] [nM]	apparent Kd [4] [nM]
AUUAUGACCGAGUAAAGCUUCAAAACAUGAGGAUCACCCAUGUAGGAUAUCAGCACGAUAAGUGCUGAGAAGGACAUCUCGGUC	14.3	15.1		
AUUAUGUAAGGAUAUCUUACAUGUGACUUCGGUCACUGUUAAGAGAAGGUACAUGAGGAUCACCCAUGUAGAAC	18.7	28.7		
AUUCCCAACCAGAAGGACAUGAGGAUCACCCAUGUAGGAUAUGGGUGGGCGACCCGAACUUGGACGAAAUCGCAAUUCUCACAC			57.8	10.4
AUUGUAUGGGAAGGAUAUAGAAUAUUAUUUUAACAUGAGGAUCACCCAUGUAACCUUAUGUGUAGCUAGAAGGUCCGUUUAUUA	131	157		
AUUGUUUAUGUAGGAUAUGCCUGGCGUGCCUUUGCAGAAGGACAUGAGGAUCACCCAUGUAUUGCGGUCUGCGUUCAGAUCGCA	33.2	44.3		
AUUUAAAUGUCAGGAUAUGGUAGUUUAUACUUAUCAGAAGGGAUAAUUAUACUCAAGUACAUGAGGAUCACCCAUGUUAAAUCA			30.5	15.8
AUUUAAAUGUCAGGAUAUGUUAGUUUAUACUUAGUAGAAGGGAUAAUUAUACUCAAGUACAUGAGGAUCACCCAUGUUAAAUCA			21	18.5
AUUUAGAGAGGAUAUAUAAUGUGAAACAUGAGGAUCACCCAUGUAAUAUUAUGGAUGUAAAUAGAAGGCUCAUUUA	32.7	27.7		
AUUUAGUGCGAGAAGGCGUGGUCACAUGAGGAUCACCCAUGUCAGUACACGAGGAUAUCGUUUCGCUGUGUAAACACAAGCGAC			40.3	6.15
AUUUUGUGAGGAUAUGUGGCUUCGAUCGUGAAAACGAGGCUACAGAAGGCACAUGAGGAUCACCCAUGUUCCUA	20.5	169		
CAACCGUUGCAGAAGGUUAAAUAUAUCAACUUAUGGACAACAUGAGGAUCACCCAUGUUUUUGUUGAAGGAUAUGCAAGGGUUG	5.89	5.71		
CAACGUGGAGGAUAUUAGCGAGACAACAUGAGGAUCACCCAUGUGGUACUCAUCUCCUCCUGAGAAGGCUACGCCC	11.8	12.3		
CAACUGUGAGGAUAUGGUGAGUAGUGCCUGAGCGCUGCUCACCAGAAGGCACAUGAGGAUCACCCAUGUAUAAC	42.9	176		
CAAGGAUACUUAUAAGCUGACAAACCAGAAGGAUGAGCCUCUACAUGAGGAUCACCCAUGUGUUCGUAGGAUAUGGGUCGGAAG			11.3	31.5
CAAGUGUCAGGAUAUACAUGAGGAUCACCCAUGUGUCUUUGUGAUCGUAGGGUGCACCGUAGAAGGGACACUCC	70.4	127		
CAAUGUACCUAGGAUAUAACCUACGACAUUGGGUUAGAAGGAGGAACAUGAGGAUCACCCAUGUGACUUCGCAA	10	11.9		
CAAUUGGCACAGAAGGGUGACAUGAGGAUCACCCAUGUAGCGUGGCAUUCAGGAGGAGCCACGCCACAGGAUAUGUGCGGGCAC			107	155
CACAAGAAAGUCGAAGGUUGAAGUAGAAGGACUAUAACAUGACAUGAGGAUCACCCAUGUGCCAAGUAGGAUAUGCUUUAAUCG	7.7	7.38		
CACAUUUUAACAGGAUAUGUAAGGUUGUUUAUUAUUGCAUUUACAAUUAUUACAGAAGGGUUAUACAUGAGGAUCACCCAUGUG			15.3	15.5
CACCGUUACGUAGGAUAUAGUACAUGAGGAUCACCCAUGUAAUAAAUGAGAAUUUCGGAUGUAUGCUAGAAGGACGAAAUCGGC	53	49.1		
CACGAUCAUGUAGGAUAUAUACUGGAAUACAGUAUAGAAGGACAUGAGGAUCACCCAUGUUAUGUGCCUCCAAGUAAGAUCGUG	17.7	23.2		
CACGAUGAUGUAGGAUAUAUACUGGAAUACAGUAUAGAAGGACAUGAGGAUCACCCAUGUUAAGUGCCUCCAAGUAACAUCGUG	17.2	25.4		
CACGGACAUGAGGAUCACCCAUGUGAGGAUAUGCUCUACGAACGUUUUCCCACGAGAAGCAGAAGGCACAUUUC	78.2	135		
